Drawing on ChEMBL document CHEMBL4052590, “Anti-Osteoporotic Activity of Harpagoside by Upregulation of the BMP2 and Wnt Signaling Pathways in Osteoblasts and Suppression of Differentiation in Osteoclasts” (J Nat Prod, 2017), this text covers Activity, viability and inhibition for 1 compound.

For data set [1], the system named is Mus musculus. Description: Effect on […] level in serum of OVX-induced bone loss ICR mouse model at 5 mg/kg, po for 12 weeks by ELISA (reference value: 8.2 +/- 0.4 mg/dl). The data set is classed as functional.
Data set [2] relates to MC3T3-E1. Description: Increase in OPG mRNA expression in mouse MC3T3-E1 cells up to 4 uM after 48 hrs in presence of ascorbic acid and beta-glycerophosphate by real-time PCR analysis. The data set is classed as functional, cell-based. The method, boiled down: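 MC3T3-E1 cells stimulated with 400 μM ascorbic acid and 5 mM β-glycerophosphate, with or without compound, 48 h. TRIzol RNA, real-time RT-PCR: 40 cycles of 95 °C 20 s, 56 °C 20 s, 72 °C 30 s. Ct of each transcript […] β-actin Ct, expressed relative to control samples.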
On the technique in general: Quantitative PCR measures a nucleic acid by following its amplification.

The species named for data set [3] is Mus musculus. Description: Activation of Wnt signaling pathway in mouse MC3T3-E1 cells assessed as increase in Smad protein expression up to 4 uM after 48 hrs in presence of ascorbic acid and beta-glycerophosphate by Western blot analysis. It is filed as cell-based. In outline: (§1)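 MC3T3-E1 cells given 400 μM ascorbic acid plus 5 mM β-glycerophosphate, exposed to test compound or not for 48 h. Lysed in boiling SDS sample buffer, protein measured by BCA. 40−50 μg of lysate run on 8% or 10% SDS-PAGE and transferred to PVDF. Blocked in 5% milk, probed with primary antibodies for 3 h at room temperature or overnight at 4 °C, detected by ECL.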
A general note: In western blotting, separated proteins are transferred to a membrane and probed.

For data set [4], the system named is Mus musculus. Description: Effect on […] level in serum of OVX-induced bone loss ICR mouse model at 10 mg/kg, po for 12 weeks by ELISA (reference value: 8.2 +/- 0.4 mg/dl). It is filed as functional. In general terms: An ELISA detects its analyte on a solid surface through an enzyme-linked reagent.
Data set [5] concerns Mus musculus. Description: Anti-osteoporotic activity in po dosed OVX-induced bone loss ICR mouse model assessed as decrease in trabecular bone destruction in femur administered for 12 weeks by microcomputed tomography. It is filed as functional, organism-based.
The test system of data set [6] is Mus musculus. Description: Effect on alkaline phosphatase activity in serum of OVX-induced bone loss ICR mouse model at 2 mg/kg, po for 12 weeks using p-NPP as substrate (reference value: 84.9 +/- 4.2 U/L). The data set is classed as functional.
Data set [7] deals with Mus musculus. Description: Effect on calcium level in serum of OVX-induced bone loss ICR mouse model at 5 mg/kg, po for 12 weeks by ELISA (reference value: 9.3 +/- 0.3 mg/dl). The data set is classed as functional.
For data set [8], the species on record is Mus musculus. Description: Activation of Wnt signaling pathway in mouse MC3T3-E1 cells assessed as increase in BMP2 mRNA expression after 48 hrs in presence of ascorbic acid and beta-glycerophosphate by real-time PCR analysis. It is filed as cell-based.
The species entered for data set [9] is Mus musculus. Description: Activation of Wnt signaling pathway in mouse MC3T3-E1 cells assessed as upregulation of C-Myc protein expression after 48 hrs in presence of ascorbic acid and beta-glycerophosphate by Western blot analysis. The data set is classed as cell-based. In outline: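 MC3T3-E1 cells with 400 μM ascorbic acid and 5 mM β-glycerophosphate, with or without compound, for 48 h. Whole-cell lysates (40−50 μg, BCA) separated by SDS-PAGE, blotted to PVDF. c-Myc and cyclin D1 probed with primary antibodies, then secondary antibody for 90 min, read by chemiluminescence.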

For data set [10], the species on record is Mus musculus. Description: Activation of Wnt signaling pathway in mouse MC3T3-E1 cells assessed as increase in Runx2 mRNA expression after 48 hrs in presence of ascorbic acid and beta-glycerophosphate by real-time PCR analysis. It is filed as cell-based.
For data set [11], the system named is Mus musculus. Description: Effect on C-terminal telopeptide level in serum of OVX-induced bone loss ICR mouse model at 5 mg/kg, po for 12 weeks by ELISA (reference value: 95.7 +/- 3.8 ng/ml). It is filed as functional.
In data set [12] the test system is Mus musculus. Description: Effect on alkaline phosphatase activity in serum of OVX-induced bone loss ICR mouse model at 10 mg/kg, po for 12 weeks using p-NPP as substrate (reference value: 84.9 +/- 4.2 U/L). The data set is classed as functional.
Data set [13] deals with Mus musculus. Description: Effect on […] level in serum of OVX-induced bone loss ICR mouse model at 2 mg/kg, po for 12 weeks by ELISA (reference value: 8.2 +/- 0.4 mg/dl). The data set is classed as functional.
The subject of data set [14] is MC3T3-E1. Description: Upregulation of OPN protein expression in 2 days differentiated mouse MC3T3-E1 cells up to 4 uM after 48 hrs in presence of ascorbic acid and beta-glycerophosphate by Western blot analysis. It is filed as functional, cell-based.
Data set [15] deals with MC3T3-E1. Description: Downregulation of RANKL protein expression in mouse MC3T3-E1 cells up to 4 uM after 48 hrs in presence of ascorbic acid and beta-glycerophosphate by Western blot analysis. It is filed as functional, cell-based. The method, boiled down: as §1
For data set [16], the system named is MC3T3-E1. Description: Upregulation of beta-catenin protein expression in mouse MC3T3-E1 cells after 48 hrs in presence of ascorbic acid and beta-glycerophosphate by Western blot analysis. It is filed as functional, cell-based.
Data set [17] is described as follows: Cytotoxicity against mouse osteoclasts assessed as effect on cell survival up to 4 uM after 72 hrs by MTT assay. The data set is classed as cell-based, Osteoclast. Particulars: read-out: Survival.
For data set [18], the system named is MC3T3-E1. Description: Induction of OCN mRNA expression in mouse MC3T3-E1 cells up to 4 uM after 48 hrs in presence of ascorbic acid and beta-glycerophosphate by real-time PCR analysis.
In the next data set the test system is Osteoclast. Description: Inhibition of RANKL/M-CSF-induced osteoclast differentiation in mouse bone marrow-derived osteoclasts assessed as reduction in formation of TRAP-positive cells after 5 days. The data set is classed as functional, cell-based. The method, boiled down: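 Bone marrow cells from 4-week-old mice were primed 24 h with 30 ng/mL M-CSF, then cultured with 100 ng/mL RANKL plus 30 ng/mL M-CSF. Compound was present or absent and medium was renewed every 2 days. On day 5 cells were fixed in 4% paraformaldehyde and TRAP-stained 1 h at 37 °C. Multinucleated TRAP-positive cells with ≥3 nuclei were counted as osteoclasts.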

Active and inactive are the calls of the source. The rule behind the calls is not given here. A value given as a limit tells only on which side of the number the result lay.

For the compound `C[C@]1(OC(=O)/C=C/c2ccccc2)C[C@@H](O)[C@]2(O)C=CO[C@@H](O[C@@H]3O[C@H](CO)[C@@H](O)[C@H](O)[C@H]3O)[C@@H]21` [HARPAGOSIDE], the Activity in the data set with Mus musculus [1] is 8 mg/dL; in the data set with Mus musculus [4], 8.2 mg/dL; with Mus musculus [5], “Dose-dependent effect”; in the data set on Mus musculus [6], 78.5 U/L; in the data set on Mus musculus [7] it was 9.6 mg/dL; in the data set filed under Mus musculus [8], “Dose-dependent effect”. In addition, the Activity result in the data set listed under Mus musculus [9] is “Dose-dependent effect”; in the data set listed under Mus musculus [10] it was “Dose-dependent effect”; in the data set on Mus musculus [11], 85.9 ng/mL; in the data set with Mus musculus [12], 78.8 U/L; in the data set with Mus musculus [13], 7.9 mg/dL; with MC3T3-E1 [14], “Dose-dependent effect”. For the same compound, the Activity result in the data set with MC3T3-E1 [16] is “Dose-dependent effect”. Further, the outcome in the data set on MC3T3-E1 [2], in the data set listed under Mus musculus [3], in the data set with MC3T3-E1 [15] and in the data set on MC3T3-E1 [18] was Active. Besides, the viability at 72 h in [17] is above 85%. Further, in the data set with Osteoclast, the inhibition result was “Active”.
